According to PubChem BioAssay AID602134 (Broad Institute, 2011):
Active and inactive are the calls of the source.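 The calls were made as follows: active = falling transferrin uptake with a fitted half-maximal potency at or below twice the top valid tested dose; inconclusive = flat fit with a 30 to 70% drop, or poor fit; inactive = the rest.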

Experiment: transferrin receptor uptake blockade – imaging, Alexa594-transferrin, dry powder, selectivity assay for SR-BI HDL uptake inhibitor project, dose response (AID 602134)
Settings: mSR-BI cells; series mostly up to 35 µM
In short: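 test system = mSR-BI cells | incubation = transferrin uptake 30 min at 37 °C, stopped on ice | measured by = high-content fluorescence imaging of Alexa-594 transferrin, DAPI nuclear stain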

## CC1CCC/C=C/C2CC(O)CC2C(O)/C=C\C(=O)O1 (stereo unspecified)
  outcome: inactive
